Assay outcomes deposited in PubChem by several laboratories.
Sampled rows, rich in hits. Any-hit rate of the full collection: about 5.5%.
HSV augment – HSV replication enhancement | HSV replication augmentation in cells, fold increase | maximum fold increase | actives 0.005% (n = 220,000); in the data active = maximum fold increase above about 1.5; inconclusive = no clear call, values can overlap the other calls; tested in PC3 cells
STAT1 activator – STAT1 signaling activation | activation (% of control), % at 5.5 µM | NIH 3T3 STAT1-luciferase reporter, IFN-gamma, luminescence; 100% = IFN-gamma alone, no compound | actives 2.6% (n = 200,000);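 active = activation above the screen-wide mean activation plus 3 SD, cut at about 130% in these data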
KCC2 mod – KCC2 (human) Cl- transport modulation; B-score of Tl+ flux slope (higher = more flux/activation; lower = inhibition) at 10 µM; AID 1456; Q9H2X9; actives 2.2% (n = 190,000); KCC2 cells, thallium flux FluoZin-2 fluorescence;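 active = thallium flux slope and its plate-corrected score both differing from the plate sample mean at a set confidence after two filtering rounds, in either direction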;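 also: slope of fluorescence scaled to starting intensity during 10 to 20 s after thallium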
Target sequence (Q9H2X9 whole entry, looked up): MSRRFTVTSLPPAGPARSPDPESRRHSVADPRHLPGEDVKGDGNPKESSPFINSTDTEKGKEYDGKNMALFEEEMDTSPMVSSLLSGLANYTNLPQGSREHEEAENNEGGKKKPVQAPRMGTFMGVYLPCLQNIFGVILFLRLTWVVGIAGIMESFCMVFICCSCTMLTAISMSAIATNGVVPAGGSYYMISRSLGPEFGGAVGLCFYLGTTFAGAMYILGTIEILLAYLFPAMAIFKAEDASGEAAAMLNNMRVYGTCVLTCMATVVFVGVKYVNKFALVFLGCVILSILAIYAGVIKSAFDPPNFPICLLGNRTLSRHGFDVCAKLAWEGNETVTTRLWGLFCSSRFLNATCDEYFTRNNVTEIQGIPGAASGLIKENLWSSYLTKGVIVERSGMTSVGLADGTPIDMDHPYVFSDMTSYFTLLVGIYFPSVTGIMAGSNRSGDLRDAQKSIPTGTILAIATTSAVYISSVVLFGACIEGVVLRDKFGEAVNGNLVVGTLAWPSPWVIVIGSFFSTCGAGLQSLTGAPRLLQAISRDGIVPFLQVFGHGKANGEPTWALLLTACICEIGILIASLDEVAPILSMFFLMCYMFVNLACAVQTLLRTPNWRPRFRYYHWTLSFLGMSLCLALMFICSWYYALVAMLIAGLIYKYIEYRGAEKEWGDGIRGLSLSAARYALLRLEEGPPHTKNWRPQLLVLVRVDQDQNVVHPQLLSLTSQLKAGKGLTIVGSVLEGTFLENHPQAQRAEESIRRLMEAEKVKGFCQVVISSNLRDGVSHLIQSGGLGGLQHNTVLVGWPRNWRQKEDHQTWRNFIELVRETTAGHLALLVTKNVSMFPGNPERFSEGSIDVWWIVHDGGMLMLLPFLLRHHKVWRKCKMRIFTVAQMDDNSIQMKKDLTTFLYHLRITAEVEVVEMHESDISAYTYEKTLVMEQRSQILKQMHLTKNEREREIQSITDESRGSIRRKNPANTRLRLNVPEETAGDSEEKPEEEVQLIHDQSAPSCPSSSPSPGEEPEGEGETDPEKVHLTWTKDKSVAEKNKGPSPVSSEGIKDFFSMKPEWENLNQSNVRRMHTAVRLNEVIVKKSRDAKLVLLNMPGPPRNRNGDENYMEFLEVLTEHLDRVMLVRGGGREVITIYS
STAT3 blocker – STAT3 signaling inhibition | U3A cells, IL-6 STAT3-luciferase reporter, luminescence; host cell line lacks STAT1 | inhibition, % at 5.5 µM | actives 0.89% (n = 190,000) | AID 862;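 active = inhibition above the mean inhibition across all screened compounds plus 3 SD, cut at about 44% in these data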
STAT1 blocker – reduces IFN-gamma driven STAT1 reporter signal | NIH 3T3 STAT1-luciferase reporter, luminescence | inhibition, % at 5.5 µM | actives 0.35% (n = 200,000);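 active = inhibition above a set limit, the mean inhibition across all tested compounds plus 3 SD, cut at about 34% in these data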
STAT3 activator – STAT3 signaling activation; U3A cells, IL-6 STAT3-luciferase reporter, luminescence; 100% = signal with IL-6 EC80 alone; activation (% of control), % at 5.6 µM; actives 0.91% (n = 190,000); AID 871;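 active = activation above the screen-wide mean of compound activation plus 3 SD, cut at about 130% in these data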
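Detection: reporter luminescence signal / Assay system: STAT1-lacking human U3A cells, STAT3 luciferase reporter / Incubation: compound pre-incubation 1 h before IL-6, then 6 h stimulation at 37 °C / Control set: IL-6-only high control / Read-out: % activation relative to IL-6 control / Probe or stimulus: Interleukin-6, 33 ng/mL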
Numbers stand for hits; - = inactive; ? = inconclusive; . = not tested or not shown.

SMILES	HSV augment	STAT1 activator	KCC2 mod	STAT3 blocker	STAT1 blocker	STAT3 activator
CC1=C(C)Cc2c(OC(=O)c3ccccc3)ccc(OC(=O)c3ccccc3)c2C1	-	.	-	.	.	.
Cc1onc(-c2ccccc2)c1NC(=O)N(CCC(=O)O)Cc1ccccc1	-	.	.	.	.	.
Cc1cc(N2CCCC2)ccc1/C=C1\NC(=S)N(C)C1=O	?	129	.	-	-	-
Cc1ccc(N=Nc2c(O)n(CN3CCOCC3)c3ccccc23)cc1	.	162.9	.	-	-	137.1
CCCC(=O)N=c1sc2c(OC)ccc(OC)c2n1C	-	.	-	.	.	.
Cc1cc(N2CCOCC2)ccc1/C=C1\NC(=O)N(CC(=O)Nc2ccc(F)cc2)C1=O	-	131	-	-	-	-
CCCc1ccc(OCc2ccc(C(=O)NCc3cccnc3)o2)c(OC)c1	-	-	-	-	-	-
Clc1ccc(-c2nnc(-c3ccco3)o2)cc1	-	143.8	-	-	-	-
O=C(Nc1cccnc1)/C(N=Nc1cccnc1)=C(\O)c1ccccc1	-	-	-	-	-	-
Cc1ccc(OCCCSc2ncccn2)cc1C	-	134.7	-	-	-	-
CC(c1nccs1)N(C)C(=O)CCc1nnc(Cc2c[nH]c3ccccc23)o1 (stereo unspecified)	-	-	-	-	-	-
CCn1cnc2cc(NC(=O)c3ccco3)ccc21	-	134.7	-	-	-	-
Cc1csc(NC(=O)c2cccn2C)n1	-	131	-	-	-	-
Cc1cc(N2CCOCC2)ccc1/C=C1/SC(=O)NC1=O	-	152	-	-	-	138
O=[N+]([O-])/C(C(Cl)=C(Cl)Cl)=C(/NC1CC1)Sc1ccccc1	-	-	-	-	-	-
O=C(N[C@@H](Cc1ccccc1)C(=O)OCC(=O)N1CCOCC1)c1cccs1	-	-	-	-	-	-
Cc1nc(N)sc1N=Nc1ccc(F)cc1	-	136.5	-	-	-	-
Cc1ccccc1-n1c(-c2ccc(=O)[nH]n2)n[nH]c1=S	-	-	-	-	-	-
CCCc1nn(C)c(C(=O)Nc2ccc(C)c(C)c2)c1Cl	-	129.9	-	-	-	-
Cc1ccc(O)c(NC(=O)c2cc([N+](=O)[O-])ccc2Cl)c1	-	-	-	-	-	-
CCS(=O)(=O)N1Cc2ccccc2CC1C(=O)Nc1nc(C)cs1 (stereo unspecified)	-	134.4	-	-	-	-
COc1cc(C2Nc3ccccc3C(=O)N2c2ccc3c(c2)OCCO3)ccc1OCC(C)C (stereo unspecified)	-	132.4	-	-	-	-
CS(=O)(=O)c1nc2c(cc1C#N)CCCC2	-	-	-	-	-	-
CCOC(=O)c1csc(NC(=O)c2cc3ccccc3o2)n1	-	.	-	.	.	.
O=C(CCNc1ccccc1)c1ccc2c(c1)OCO2	-	147.8	-	-	-	-
SMILES	HSV augment	STAT1 activator	KCC2 mod	STAT3 blocker	STAT1 blocker	STAT3 activator
O=C(NCCc1cccs1)C1CC(c2ccc([N+](=O)[O-])cc2)=NO1 (stereo unspecified)	-	144	-	-	-	-
CCc1[nH]nc2c1C(c1ccc(Br)s1)C(C#N)=C(N)O2 (stereo unspecified)	-	-	-4.44	-	-	-
Cc1ccc(CNC(=O)CSc2nc3ccccc3c3nc(C)nn23)cc1	-	-	.	-	-	-
CCOC(=O)c1sc(NC(=O)c2ccc(Cl)s2)cc1C	-	132.1	.	-	-	-
COc1ccc(/C=N/NC(N)=S)cc1OC(=O)c1cccc2ccccc12	-	129.6	.	-	-	-
COc1cc(CNc2ccc(N3CCCC3)cc2)ccc1OCc1ccccc1	-	-	-	-	-	134.0
O=[N+]([O-])c1cccc(-c2ccc(C(=S)N3CCOCC3)o2)c1	-	142.6	.	-	-	-
O=C(CSc1nnc(-c2ccco2)o1)c1ccc[nH]1	-	130	-	-	-	-
COc1ccc(-c2nnc(NC(=O)c3ccc(S(=O)(=O)N4CCCc5ccccc54)cc3)o2)cc1	.	-	12.5	-	-	-
Cc1ccc(-c2cc3cccc[n+]3cc2-c2ccc(C)cc2)cc1	-	-	-	61.4	36.4	-
CCOc1ccccc1NS(=O)(=O)c1cccc2nsnc12	-	-	-	-	-	-
CCn1nc(C)c(CNC(=O)CCc2nnc(-c3ccc(C(C)=O)s3)o2)c1C	-	-	-	-	-	-
CCOc1cccc(C(=O)Nc2cccc(C(C)=O)c2)c1	.	-	-	-	-	-
Cc1ccc(C(=O)N/N=C/c2ccc3c(c2)OCO3)o1	-	137.5	-	-	-	-
Cc1cc(C)n(C(=O)COc2ccc([N+](=O)[O-])cc2)n1	-	-	-	-	-	-
CCCSc1nc(=O)n2cccc(C)c2n1	-	-	.	-	-	-
Cc1cc(C)c(C(=O)CSc2nnc(N)s2)cc1C	-	.	-	.	.	.
COc1ccc(OC)c2sc(NNC(=O)C3COc4ccccc4O3)nc12 (stereo unspecified)	-	-	.	-	-	-
CCCCOC(=O)Nc1ccc(N(C)C)cc1	-	144.5	-	-	-	-
Cc1ccc2nc(N/N=C/c3ccco3)cc(C)c2c1	-	138.4	-	-	-	-
COc1ccc(C2C(C(=O)O)c3ccccc3C(=O)N2Cc2ccco2)cc1 (stereo unspecified)	-	.	-	.	.	.
Cn1cc(CNCc2cn[nH]c2-c2ccc(F)cc2)c(-c2ccc3c(c2)OCCO3)n1	-	-	.	-	-	-
c1ccc2c(c1)CCN(c1nc3ccccc3n3cnnc13)C2	-	-	-	-	-	-
O=C(CNS(=O)(=O)c1ccc(Br)cc1)N1CCOCC1	-	-	-	-	-	-
Cn1ncc2c(Nc3ccc4ccccc4c3)ncnc21	-	145	.	-	-	-
SMILES	HSV augment	STAT1 activator	KCC2 mod	STAT3 blocker	STAT1 blocker	STAT3 activator
CCOC(=O)c1ccc2nc3c(cc2c1)CCS3	-	135.0	-	-	-	-
COc1ccc(NC(=S)NNC(=O)c2nnn(-c3ccccc3)c2C)cc1	-	-	-	-	-	-
CC(Nc1ccccc1N1CCCCC1)C(=O)N1CCc2ccccc21 (stereo unspecified)	-	-	-	-	-	-
COc1ccc(OCC(=O)N2c3ccc(C)cc3C3CN(C)CCC32)cc1 (stereo unspecified)	-	-	-	-	-	-
O=c1cc(-c2ccccc2)[nH]n1-c1ccc([N+](=O)[O-])cc1	-	-	-	-	-	-
O=C(N/N=C/c1ccc(Cl)cc1)c1n[nH]c2c1CCCC2	-	.	-	.	.	.
COC(=O)C1CC(=O)c2sccc2C1 (stereo unspecified)	-	-	-	-	-	-
S=c1[nH]nc(-c2cc3c(s2)-c2ccccc2CC3)o1	-	-	94.8	-	-	-
